Each block holds one compound with its values, some of them ahead of it. No end group written: not given here.
Assays:
[1] = system: histone H3 acetylation in HeLa cells; assay: Histone H3 acetylation level in HeLa cells treated with GCN5/PCAF inhibitor; format: cell-based; conditions: Figure S5C
[2] = system: AF9 occupancy on MYC in HeLa cells; assay: AF9 occupancy on MYC in HeLa cells treated with GCN5/PCAF inhibitor; format: cell-based; conditions: Figure S5C
Procedure, shortened: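 HeLa cells (endogenous AF9 has no ChIP-grade antibody, so a line stably expressing Flag-AF9 was used) were treated with the GCN5/PCAF inhibitor. Cells were crosslinked with 1% formaldehyde for 10 min, then quenched with 125 mM glycine. Nuclei were sonicated and immunoprecipitated with 2–4 µg antibody overnight at 4°C, collected with Staph A cells, washed and reverse-crosslinked. MYC DNA was quantified by SYBR Green qPCR. Differences were tested by two-way unpaired Student's t-test.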

[3] = molecular target: human AF9 YEATS (1–138) (human) (UniProt P42568); assay: ITC
AF9 YEATS domain = molecular target: T1, AF9 YEATS domain (Homo sapiens, UniProt P42568); assay: Isothermal titration calorimetry; format: binding; conditions: ITC; different frames of the H3K9ac peptides; Figure 4A
T1 sequence (P42568 1-138 limits assumed): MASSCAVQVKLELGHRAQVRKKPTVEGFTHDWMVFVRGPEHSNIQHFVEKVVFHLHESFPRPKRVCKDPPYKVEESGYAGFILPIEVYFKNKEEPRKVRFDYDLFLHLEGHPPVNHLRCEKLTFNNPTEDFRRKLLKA

Compound: Clc1ccc(-c2csc(NN=C3CCCC3)n2)cc1 [CPTH2]
histone H3 acetylation levels [1]: reduced
AF9 occupancy on MYC [2]: reduced

Compound: H3K27ac peptide (ITC)
Kd [3]: 7 µM

Compound: H3_7–11K9ac: H3K9ac peptide frame 7–11 (ARK(Ac)ST)
binding (in words) (AF9 YEATS domain): no binding

Next, values leading:

fold binding reduction against the H3K9ac peptide [3]: 200 fold
Compound: H3K9ac peptide with H3R8 substituted with alanine

Kd [3]: 11 µM
Compound: H3K18ac peptide (ITC)

Reference: PMC4344132 (Cell, 2014)
